≈ marks a conversion by molar mass, not a printed value.
Tests used:
[1] = system: Bacillus subtilis; experiment: Antibacterial activity against Bacillus subtilis at 2 mg/mL after 18 hrs by disc diffusion assay; format: functional; conditions: read-out: IZ
Method in brief: (§1)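 Bacteria were grown in nutrient broth at 37 °C for 18 h on a rotary shaker at 150 rpm. Compounds were dissolved in DMF. Nutrient agar plates were dried at 35–36 °C for about 30 min, and test strains were spread on the surface. Discs were applied, and plates were inverted and incubated at 37 °C. A DMF blank was run.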

[2] = system: Staphylococcus aureus; experiment: Antibacterial activity against Staphylococcus aureus at 1 mg/mL after 18 hrs by disc diffusion assay; format: functional; conditions: read-out: IZ; method in brief: as §1
[3] = system: Escherichia coli; experiment: Antibacterial activity against Escherichia coli at 1 mg/mL after 18 hrs by disc diffusion assay; format: functional; conditions: read-out: IZ; method in brief: as §1
[4] = system: Staphylococcus aureus; experiment: Antibacterial activity against Staphylococcus aureus at 2 mg/mL after 18 hrs by disc diffusion assay; format: functional; conditions: read-out: IZ; method in brief: as §1
[5] = system: Brain; experiment: Antioxidant activity in Wistar rat brain assessed as inhibition of lipid peroxidation; format: functional, tissue-based
[6] = system: Escherichia coli; experiment: Antibacterial activity against Escherichia coli after 18 hrs; format: functional
[7] = system: Staphylococcus aureus; experiment: Antibacterial activity against Staphylococcus aureus after 18 hrs; format: functional
[8] = system: Bacillus subtilis; experiment: Antibacterial activity against Bacillus subtilis after 18 hrs; format: functional
[9] = system: Brain; experiment: Antioxidant activity in Wistar rat brain assessed as catalase content; format: functional
[10] = system: Klebsiella pneumoniae; experiment: Antibacterial activity against Klebsiella pneumoniae at 1 mg/mL after 18 hrs by disc diffusion assay; format: functional; conditions: read-out: IZ; method in brief: as §1
[11] = target: T1, Catalase (Rattus norvegicus, UniProt P04762); experiment: Inhibition of catalase in Wistar rat brain
T1 sequence (P04762 whole entry): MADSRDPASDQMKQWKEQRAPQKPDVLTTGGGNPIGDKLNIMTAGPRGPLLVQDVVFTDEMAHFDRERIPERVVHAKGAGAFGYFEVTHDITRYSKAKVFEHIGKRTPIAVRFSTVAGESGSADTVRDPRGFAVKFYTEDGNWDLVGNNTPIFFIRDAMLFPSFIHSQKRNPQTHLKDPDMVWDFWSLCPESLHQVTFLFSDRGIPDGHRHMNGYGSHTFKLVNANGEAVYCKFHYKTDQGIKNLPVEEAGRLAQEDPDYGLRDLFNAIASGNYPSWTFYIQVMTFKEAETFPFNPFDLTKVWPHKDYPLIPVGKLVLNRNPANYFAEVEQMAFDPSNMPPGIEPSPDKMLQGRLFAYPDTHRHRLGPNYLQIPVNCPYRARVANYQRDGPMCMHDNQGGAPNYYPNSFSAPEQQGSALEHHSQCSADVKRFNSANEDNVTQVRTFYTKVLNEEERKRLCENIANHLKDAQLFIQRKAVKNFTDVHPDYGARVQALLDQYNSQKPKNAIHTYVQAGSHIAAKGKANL

[12] = system: Brain; experiment: Antioxidant activity in Wistar rat brain assessed as reduction in glutathione content; format: functional, tissue-based
Method in brief: (§2)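 Wistar rat brain was homogenised 1:40 (w/v) in 0.1 M phosphate buffer, pH 7.4, with 1 mM EDTA. Total glutathione (GSH + GSSG) and reduced GSH were assayed spectrophotometrically from optical density, using net rate against a standard-curve slope and intercept, times a dilution factor. Homogenate protein was measured by the Lowry method.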

[13] = Inhibition of superoxide dismutase in Wistar rat brain; format: tissue-based
[14] = system: Klebsiella pneumoniae; experiment: Antibacterial activity against Klebsiella pneumoniae after 18 hrs; format: functional
[15] = system: Brain; experiment: Antioxidant activity in Wistar rat brain assessed as lipid peroxidation; format: functional, tissue-based
[16] = system: Brain; experiment: Antioxidant activity in Wistar rat brain assessed as glutathione content; format: functional; method in brief: as §2
[17] = system: Klebsiella pneumoniae; experiment: Antibacterial activity against Klebsiella pneumoniae at 2 mg/mL after 18 hrs by disc diffusion assay; format: functional; conditions: read-out: IZ; method in brief: as §1
[18] = system: Brain; experiment: Antioxidant activity in Wistar rat brain assessed as superoxide dismutase content; format: functional
[19] = system: Bacillus subtilis; experiment: Antibacterial activity against Bacillus subtilis at 1 mg/mL after 18 hrs by disc diffusion assay; format: functional; conditions: read-out: IZ; method in brief: as §1
[20] = system: Escherichia coli; experiment: Antibacterial activity against Escherichia coli at 2 mg/mL after 18 hrs by disc diffusion assay; format: functional; conditions: read-out: IZ; method in brief: as §1

## COc1ccc2c3c1O[C@H]1C[C@@H](OP(=O)(OCCO)Oc4ccc([N+](=O)[O-])cc4)C=C[C@@]31CCN(C)C2 (stereo not given in full)
[1]
  zone of inhibition at 2000 µg/mL: 3.71 mm
[2]
  zone of inhibition at 1000 µg/mL: 1.9 mm
[3]
  zone of inhibition at 1000 µg/mL: 1.53 mm
[4]
  zone of inhibition at 2000 µg/mL: 4.27 mm
[5]
  EC50: 3.17 µg/mL (≈ 5.95 µM)
[6]
  MIC: 0.67 µg/mL (≈ 1.26 µM)
[7]
  MIC: 1.09 µg/mL (≈ 2.05 µM)
[8]
  MIC: 0.25 µg/mL (≈ 0.469 µM)
[9]
  Activity: 286.43 µg/mL
[10]
  zone of inhibition at 1000 µg/mL: 2.69 mm
[11]
  EC50: 3.28 µg/mL (≈ 6.16 µM)
[12]
  EC50: 2.82 µg/mL (≈ 5.3 µM)
[13]
  EC50: 3.28 µg/mL (≈ 6.16 µM)
[14]
  MIC: 0.39 µg/mL (≈ 0.732 µM)
[15]
  Activity: 72.1 µg/mL
[16]
  Activity: 5.21 µg/mL
[17]
  zone of inhibition at 2000 µg/mL: 4.96 mm
[18]
  Activity: 29.41 µg/mL
[19]
  zone of inhibition at 1000 µg/mL: 2.61 mm
[20]
  zone of inhibition at 2000 µg/mL: 5.01 mm

## COc1ccc2c3c1O[C@H]1C[C@@H](OP(=O)(OP(=O)(O)O)N(CCCl)CCCl)C=C[C@@]31CCN(C)C2 (stereo not given in full)
[1]
  zone of inhibition at 2000 µg/mL: 4.49 mm
[2]
  zone of inhibition at 1000 µg/mL: 1.72 mm
[3]
  zone of inhibition at 1000 µg/mL: 1.26 mm
[4]
  zone of inhibition at 2000 µg/mL: 4.65 mm
[5]
  EC50: 1.98 µg/mL (≈ 3.47 µM)
[6]
  MIC: 0.42 µg/mL (≈ 0.735 µM)
[7]
  MIC: 0.38 µg/mL (≈ 0.665 µM)
[8]
  MIC: 0.16 µg/mL (≈ 0.28 µM)
[9]
  Activity: 278.33 µg/mL
[10]
  zone of inhibition at 1000 µg/mL: 1.39 mm
[11]
  EC50: 2.18 µg/mL (≈ 3.82 µM)
[12]
  EC50: 2.68 µg/mL (≈ 4.69 µM)
[13]
  EC50: 1.26 µg/mL (≈ 2.21 µM)
[14]
  MIC: 0.48 µg/mL (≈ 0.84 µM)
[15]
  Activity: 74.9 µg/mL
[16]
  Activity: 4.72 µg/mL
[17]
  zone of inhibition at 2000 µg/mL: 3.68 mm
[18]
  Activity: 28.14 µg/mL
[19]
  zone of inhibition at 1000 µg/mL: 2.09 mm
[20]
  zone of inhibition at 2000 µg/mL: 4.08 mm

## COc1ccc2c3c1O[C@H]1C[C@@H](OP(=O)(NCCO)N(CCCl)CCCl)C=C[C@@]31CCN(C)C2 (stereo not given in full)
[1]
  zone of inhibition at 2000 µg/mL: 3.46 mm
[2]
  zone of inhibition at 1000 µg/mL: 1.47 mm
[3]
  zone of inhibition at 1000 µg/mL: 1.32 mm
[4]
  zone of inhibition at 2000 µg/mL: 4.78 mm
[5]
  EC50: 1.42 µg/mL (≈ 2.66 µM)
[6]
  MIC: 0.35 µg/mL (≈ 0.655 µM)
[7]
  MIC: 0.29 µg/mL (≈ 0.543 µM)
[8]
  MIC: 0.11 µg/mL (≈ 0.206 µM)
[9]
  Activity: 287.59 µg/mL
[10]
  zone of inhibition at 1000 µg/mL: 1.47 mm
[11]
  EC50: 1.52 µg/mL (≈ 2.84 µM)
[12]
  EC50: 1.03 µg/mL (≈ 1.93 µM)
[13]
  EC50: 1.28 µg/mL (≈ 2.4 µM)
[14]
  MIC: 0.15 µg/mL (≈ 0.281 µM)
[15]
  Activity: 72.3 µg/mL
[16]
  Activity: 4.73 µg/mL
[17]
  zone of inhibition at 2000 µg/mL: 4.45 mm
[18]
  Activity: 29.86 µg/mL
[19]
  zone of inhibition at 1000 µg/mL: 2.22 mm
[20]
  zone of inhibition at 2000 µg/mL: 3.86 mm
